Data: PMC6886526 (Journal of structural biology, 2016)
Where “and” joins values, the source holds several entries; their conditions need not be identical. Identical values can stand only once.

What was measured:
StAcrR [1] = target: T1, StAcrR (Salmonella enterica subsp. enterica serovar Typhimurium, UniProt Q7CR15); assay: Competition FP assay in the presence of Pf; type: binding; settings: for IC50: IC50, competition FP, 10 μM StAcrR and 100 nM Pf
StAcrR [2] = target: T1, StAcrR; assay: Fluorescence-based thermal shift; type: binding; settings: for FTS rank (Table S1): rank among hits of the SPC2-ECH008 library screen; for dose-dependent effect on StAcrR thermal stability: 2.5-100 μM ligand
Human enolase 1 (ENO1) = Human enolase 1 (ENO1) (Homo sapiens, UniProt P06733); assay: FTS assay with negative control protein; type: binding; settings: 10, 25, 50 and 100 μM ligand
Outline: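 Human enolase 1 was mixed with SYPRO Orange dye in 100 mM HEPES pH 7.5 with 150 mM NaCl. Ligands were dispensed acoustically from a DMSO stock. Plates were scanned from 10 to 80 °C at 1.5 °C min-1 on a real-time PCR instrument, reading fluorescence every 10 s. Stabilisation was judged from the melting temperature shift (ΔTm), background reduction and melting-curve shape.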

StAcrR [3] = target: T1, StAcrR; assay: Fluorescence polarization; type: binding
EcAcrR-Glu67Ala mutant = settings: ref Li et al., 2007, Su et al.; cited from earlier work
human ENO1 = human ENO1 (Homo sapiens, UniProt P06733); assay: FP binding assay with negative control protein; settings: ENO1 up to 100 μM
Chain of human ENO1 (P06733 whole entry): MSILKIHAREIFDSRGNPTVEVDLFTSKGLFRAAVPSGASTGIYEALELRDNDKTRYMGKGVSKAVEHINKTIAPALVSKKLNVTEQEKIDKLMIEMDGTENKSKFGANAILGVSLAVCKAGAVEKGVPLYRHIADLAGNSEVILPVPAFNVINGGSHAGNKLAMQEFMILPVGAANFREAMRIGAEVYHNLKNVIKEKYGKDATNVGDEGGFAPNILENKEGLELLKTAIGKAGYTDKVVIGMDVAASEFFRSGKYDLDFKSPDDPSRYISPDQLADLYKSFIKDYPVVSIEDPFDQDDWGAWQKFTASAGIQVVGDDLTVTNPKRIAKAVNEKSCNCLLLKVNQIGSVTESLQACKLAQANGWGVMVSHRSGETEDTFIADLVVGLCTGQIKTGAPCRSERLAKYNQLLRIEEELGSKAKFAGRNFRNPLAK

Chain of Human enolase 1 (ENO1) (P06733 whole entry): as above

| SMILES | IC50 (StAcrR [1]) | FTS rank (Table S1) (StAcrR [2]) | dose-dependent effect on StAcrR thermal stability (StAcrR [2]) | other results |
| --- | --- | --- | --- | --- |
| Cc1cc(N)c2ccccc2[n+]1CCCCCCCCCC[n+]1c(C)cc(N)c2ccccc21 [Dequalinium chloride, dequalinium] | 22.5 µM | 14 | – | change of Tm of StAcrR (StAcrR [2]; below 10 μM ligand): did not notably change; effect on thermal stability of human enolase 1 (Human enolase 1 (ENO1)): no effect |
| O=C(NC(=O)c1c(F)cccc1F)Nc1ccc(Cl)cc1 [Diflubenzuron, diflubenzuron] | – | – | – | competition with Pf for binding (StAcrR [1]; negative control ligand): did not compete |
| C[C@]12CC[C@@H]3c4ccc(OC(=O)N(CCCl)CCCl)cc4CC[C@H]3[C@@H]1CC[C@@H]2O [Estramustine, estramustine] | ~18 µM and 18 µM | 5 | Apparent increase in the StAcrR thermal stability at very low concentrations | – |
| CC[n+]1c(-c2ccccc2)c2cc(N)ccc2c2ccc(N)cc21 [Et, ethidium] | – | – | – | Kd (StAcrR [3]): 67.3 ± 4.6 µM; binding by the Glu67Ala mutant of EcAcrR (EcAcrR-Glu67Ala mutant): abolishment of the binding |
| C[C@]12CC[C@@H]3c4ccc(O)cc4C[C@@H](CCCCCCCCC[S+]([O-])CCCC(F)(F)C(F)(F)F)[C@H]3[C@@H]1CC[C@@H]2O (stereo partly shown) [Fulvestrant, fulvestrant] | 40.1 µM | 1 | Apparent increase in the StAcrR thermal stability at very low concentrations | – |
| COC1=C(OC)C(=O)C(CCCCCCCCCCO)=C(C)C1=O [Idebenone, idebenone] | 2.8 µM | 2 | required higher concentrations | – |
| Nc1ccc2cc3ccc(N)cc3nc2c1 [Pf, proflavine] | – | – | – | FP increase with human ENO1 (human ENO1): No FP increase; Kd (StAcrR [3]): 3.9 ± 0.1 µM; affinity to StAcrR relative to Et and R6G (StAcrR [3]; ratio of FP Kd values): over 10 fold; binding by the Glu67Ala mutant of EcAcrR (EcAcrR-Glu67Ala mutant): abolishment of the binding |
| C[C@]12CC[C@H](O)CC1=CC[C@@H]1[C@@H]2CC[C@]2(C)C(=O)CC[C@@H]12 [Prasterone, prasterone] | 5.4 µM | 6 | required higher concentrations | FTS rank (Table S1) (StAcrR [2]; listed as prasterone): 9 |
| CC/N=c1\cc2oc3cc(NCC)c(C)cc3c(-c3ccccc3C(=O)OCC)c-2cc1C [R6G, rhodamine 6G] | – | – | – | Kd (StAcrR [3]): 43.7 ± 1.3 µM; binding by the Glu67Ala mutant of EcAcrR (EcAcrR-Glu67Ala mutant): abolishment of the binding |
| CC(C)c1nc(CN(C)C(=O)N[C@H](C(=O)N[C@@H](Cc2ccccc2)C[C@H](O)[C@H](Cc2ccccc2)NC(=O)OCc2cncs2)C(C)C)cs1 [Ritonavir, ritonavir] | – | 4 | Apparent increase in the StAcrR thermal stability at very low concentrations | – |
| CSc1nc2cc(Cl)c(Oc3cccc(Cl)c3Cl)cc2[nH]1 [Triclabendazole, triclabendazole] | 25.7 µM | 3 | required higher concentrations | – |
